# This sample holds only a part of the variants without activity.
# B1: tRNA (parent)
# chain: GUUCCGUUGGCGUAAUGGUAACGCGUCUCCCUCCUAAGGAGAAGACUGCGGGUUCGAGUCCCGUACGGAACG
# Variants of: B1
# Assay: yeast fitness relative to wild type (ratio to wild type); higher = fitter; tRNA-Arg(CCU), competitive growth, 37 C, YPD
# Summary of the method: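 Gene amplicons from the start population and from each of six end populations were read by 100-nucleotide paired-end sequencing. Those end populations came from pooled Saccharomyces cerevisiae strains carrying tRNA-Arg(CCU) gene variants at the native locus, competed in YPD at 37°C for 24 hours. Fitness relative to wild type was worked out from changes in genotype frequencies. Genotypes needed ≥ 100 starting reads, and estimates < 0.5 were set to 0.5.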
row,Variant,yeast fitness
1,U3C A42G,0.883
2,U3C A42C,0.85
3,U3C A42U,0.9
4,U3A U8A U32A U47A A57U,≤ 0.5
5,U3C A14U A37U C60A,0.586
6,U3C A21G C27A A36U A40G,≤ 0.5
7,U3A G6U G12C C22A C55G,≤ 0.5
8,U3A U8C A14C C61U,≤ 0.5
9,U3A G25A A69C,0.773
10,U3C A15G C49G,0.556
11,U3C A15G C30A,0.564
12,U3A U7A C30U G50C U59C,≤ 0.5
13,U3A G12A A20C C29G G67A,≤ 0.5
14,U3A U7C C27G C29G C34U,0.528
15,U3A U7A A15C C55G,≤ 0.5
16,U3A G38C C49U,≤ 0.5
17,U3C A43U G44C U64C,0.567
18,U3C A37C C49U,0.681
19,U3A U19C C61G,≤ 0.5
20,U3C A21G C46A G56A,≤ 0.5
21,U3C C5A C11G A20U G25C G56A G58A G67C,≤ 0.5
22,U3A C61U G67A,0.562
23,U3C A57G A69U,0.599
24,U3A G9C C34U,0.548

row,Variant,yeast fitness
1,U3C C4G C22G C33U A36C A40U,≤ 0.5
2,U3C C4G U8G C34U A37G,≤ 0.5
3,U3A G17C A20C U28A C46A,≤ 0.5
4,U3A U13A G23C A36C,0.529
5,U3A G12A C24U A45U U64C,≤ 0.5
6,U3C A20G A57U,0.597
7,U3C A42C A65U,0.651
8,U3C A20U A69G,0.612
9,U3A U54G,0.595
10,U3A G12C A21C A36C G68C,≤ 0.5
11,U3C A14G C34G A43C,≤ 0.5
12,U3A G9A A14C C55U A70G,≤ 0.5
13,U3C C4U C5G U16C C24G A42C G58A,≤ 0.5
14,U3A G25A C49G A65G A69U,≤ 0.5
15,U3A G18A C22U C61A,≤ 0.5
16,U3A G9C A65C,≤ 0.5
17,U3C A43U A45G,0.567
18,U3C C4U A57G,0.677
19,U3C A14C A45C,≤ 0.5
20,U3C C5G C30G A36C,≤ 0.5
21,U3A U59C,0.884
22,U3C A40G,0.929
23,U3C A40C,0.935
24,U3C A57G A70U,0.564

row,Variant,yeast fitness
1,U3C A20C G23C G56C,≤ 0.5
2,U3A U16C A20C A45G,≤ 0.5
3,U3A G12A U19A,0.763
4,U3A C49U G63A,0.764
5,U3C A20U C30U A37G A70C,0.708
6,U3A G51A A65G A69C,0.544
7,U3A G10A C27U A40U,≤ 0.5
8,U3C C5G,0.761
9,U3A G9C G39A C55U A70C,≤ 0.5
10,U3A G9C G67C,≤ 0.5
11,U3C A57C A65U,≤ 0.5
12,U3A G12C U19C,≤ 0.5
13,U3A C46U G56C A69U,≤ 0.5
14,U3A C46U G48A,0.695
15,U3A G58C,0.987
16,U3A C60U C66G,0.658
17,U3A G44A A45C U53A C55A U59C C62U,0.534
18,U3C C4U A70U,0.841
19,U3C A45C G48A U54C,0.751
20,U3C A40C C61G,0.576
21,U3A C55U G56C,≤ 0.5
22,U3C C4A A15C C27G C33U C61G,≤ 0.5
23,U3A U13A G23C A36C A70C,0.596
24,U3A G25C C34U G41A C49G,≤ 0.5

row,Variant,yeast fitness
1,U3C A45U G50A,0.849
2,U3A G23A A69C,0.571
3,U3A U7A C49A,0.542
4,U3C A21G C49U,1.02
5,U3C A21G C46G G50A,≤ 0.5
6,U3A G12A C46G,0.657
7,U3A U16C C46U C49U,≤ 0.5
8,U3C A14C A21G A37U C49A C60G,0.629
9,U3A C49U A65G,0.711
10,U3C A40U G63A A65G,0.549
11,U3C C4G A20G A43G,≤ 0.5
12,U3C A65U,0.997
13,U3C A65C,1
14,U3A U13A,1.04
15,U3A U13C,0.955
16,U3A U13G,0.729
17,U3A C46U C49U U53C,≤ 0.5
18,U3C C5A A15U A20G,≤ 0.5
19,U3A G50C,0.727
20,U3A G50A,0.853
21,U3C A42U C61G,0.66
22,U3C A14U A20C C30G C55U,≤ 0.5
23,U3C A15C A43G C46G C66G A69G,≤ 0.5
24,U3A G12A C24G C29U A36G,≤ 0.5

row,Variant,yeast fitness
1,U3A C46U A69C,0.76
2,U3A U35C G63C,≤ 0.5
3,U3C C4A A45G,0.531
4,U3A C46A G56A,0.713
5,U3C C5G C11G,≤ 0.5
6,U3A U13C C29A U32A A43G G67C,≤ 0.5
7,U3A G12C U13C A69U,1.13
8,U3A G12C U13C A69C,0.732
9,U3C A14C A40U,≤ 0.5
10,U3A G10C C24G A37U G38A G48C,≤ 0.5
11,U3C A14U A20C C30G G58A A65G,≤ 0.5
12,U3A U54G A57C,≤ 0.5
13,U3A G9C C33G A42U A43U A65C G68C,≤ 0.5
14,U3A U8A C31G A40C C66U,≤ 0.5
15,U3A G12C U13C C66U,0.664
16,U3C A70C,0.993
17,U3C A70G,0.944
18,U3A U47C G51A U53C,≤ 0.5
19,U3A U32G G39C G52C,≤ 0.5
20,U3A U47A,0.744
21,U3A U47C,0.835
22,U3A G17A C22U G48A C62A,≤ 0.5
23,U3A G51C,≤ 0.5
24,U3A G18A A45G A57C,≤ 0.5

row,Variant,yeast fitness
1,U3C C5G A21U A42C A70G,0.542
2,U3A U13C C29A A43G,≤ 0.5
3,U3C A15C C34G U47A C55U G68U,≤ 0.5
4,U3C C5G A14U A43G G67C,≤ 0.5
5,U3A U7A C22U C49A,≤ 0.5
6,U3A G25C G67C,0.567
7,U3C A15U C34U A43G U54C,≤ 0.5
8,U3A U35A C60G,0.593
9,U3A G9A U19A C61G,≤ 0.5
10,U3C A40U G58A,1.02
11,U3A U26C C31U G52A,≤ 0.5
12,U3A G18C U28A,≤ 0.5
13,U3C A21C A65C,≤ 0.5
14,U3C A14G C30U A45C C46G A65G,≤ 0.5
15,U3A G9C A20C A21C G25A G56A U64C,0.73
16,U3A U16C A20C G67A,0.541
17,U3A G10C A36U A40C A65G,≤ 0.5
18,U3A G9C C27G,≤ 0.5
19,U3C C4U C55U,0.699
20,U3C C5A G18C A45C G56C C60U G68U,≤ 0.5
21,U3A U8A G25C C30A U54C,≤ 0.5
22,U3A U16C C27G A36U G39C U53A A70G,≤ 0.5
23,U3C A15U C34U A43G G68A A69U,≤ 0.5
24,U3C C4U A43U G58A,≤ 0.5

row,Variant,yeast fitness
1,U3A C46G U47C,0.675
2,U3C C5G C11G A45C,≤ 0.5
3,U3A G12C G58A,0.579
4,U3A G25A,1.09
5,U3A G41C U53G,≤ 0.5
6,U3A U26C C31U A40C,≤ 0.5
7,U3C A21G G38A G56A,≤ 0.5
8,U3C A14G C29G A37U A42G,0.609
9,U3C A15C G51C C61A,≤ 0.5
10,U3A U64C G68C,0.586
11,U3A G44C,0.879
12,U3A G23C,0.653
13,U3C A37C A70G,0.555
14,U3C A37C A70U,0.683
15,U3C C5A C11G A20U G25C U32A,≤ 0.5
16,U3C A40C A45C,0.502
17,U3A U32C,1
18,U3C A43U A45G A69C,≤ 0.5
19,U3A U16C G68C,≤ 0.5
20,U3C A37C G38A G52A G63A,≤ 0.5
21,U3C A14C A45C C60G,0.591
22,U3A U7A G23C A42C U47A C49G,≤ 0.5
23,U3C A15G C30A A57G,≤ 0.5

# Source: the RNAGym collection of RNA variant scans (doi:10.1126/science.aae0568)
